ChEMBL document CHEMBL1127319, “CNAD: a potent and specific inhibitor of alcohol dehydrogenase” (J Med Chem, 1994)

Columns and labels:
[1] = target: Glutamate dehydrogenase 1, mitochondrial (Bos taurus, UniProt P00366); experiment: Inhibition constant against mammalian glutamate dehydrogenase (GDH)
How it was run: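 Bovine liver GDH in 0.1 M sodium phosphate, pH 7.0, with 10 μM EDTA. NAD is the variable substrate. Rates are followed as the increase in A340 from NADH formation (ε 6.22 mM-1 cm-1). Ki is taken from Lineweaver-Burk plots by linear regression. At least duplicate runs.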

[2] = Apparent inhibition constant against mammalian malate dehydrogenase (MDH)
How it was run: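 LDH and MDH: 0.05 M Tris-HCl, pH 9.0. NAD is the variable substrate. Rates come from the rise in A340 as NADH forms (ε 6.22 mM-1 cm-1). Ki is estimated from Lineweaver-Burk plots by linear regression of slope and intercept. Assays run at least in duplicate.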

Chain of Glutamate dehydrogenase 1, mitochondrial (P00366 whole entry): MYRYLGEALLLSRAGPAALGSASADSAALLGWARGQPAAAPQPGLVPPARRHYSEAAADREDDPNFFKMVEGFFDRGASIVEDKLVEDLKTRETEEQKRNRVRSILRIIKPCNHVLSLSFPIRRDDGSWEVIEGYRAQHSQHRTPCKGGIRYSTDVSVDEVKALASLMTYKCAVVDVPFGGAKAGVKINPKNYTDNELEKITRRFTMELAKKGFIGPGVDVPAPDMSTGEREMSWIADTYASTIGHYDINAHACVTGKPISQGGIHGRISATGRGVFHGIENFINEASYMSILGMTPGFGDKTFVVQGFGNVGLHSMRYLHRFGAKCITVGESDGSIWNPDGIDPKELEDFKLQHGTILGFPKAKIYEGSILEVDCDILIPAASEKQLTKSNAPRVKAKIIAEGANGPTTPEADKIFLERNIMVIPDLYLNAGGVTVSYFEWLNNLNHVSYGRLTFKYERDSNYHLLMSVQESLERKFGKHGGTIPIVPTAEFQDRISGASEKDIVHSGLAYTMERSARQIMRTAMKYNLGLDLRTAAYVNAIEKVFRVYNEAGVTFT

| Compound | Ki [1] [µM] | Ki [2] [µM] |
| --- | --- | --- |
| NC(=O)C1=CN(C2OC(COP(=O)(O)OP(=O)(O)OC[C@H]3O[C@@H](n4cnc5c(N)ncnc54)[C@H](O)[C@@H]3O)[C@H](O)[C@@H]2O)C=CC1 (stereo partly drawn) | 3.4 |  |
| NC(=O)c1cccc([C@@H]2O[C@H](COP(=O)(O)OP(=O)(O)OC[C@H]3O[C@@H](n4cnc5c(N)ncnc54)[C@H](O)[C@@H]3O)[C@@H](O)[C@H]2O)n1 | 50 |  |
| NC(=O)c1cncc([C@@H]2O[C@H](COP(=O)(O)OP(=O)(O)OC[C@H]3O[C@@H](n4cnc5c(N)ncnc54)[C@H](O)[C@@H]3O)[C@@H](O)[C@H]2O)c1 |  | 410 |
